Source: ChEMBL document CHEMBL5120933, “Direct-to-Biology Accelerates PROTAC Synthesis and the Evaluation of Linker Effects on Permeability and Degradation” (ACS Med Chem Lett, 2022)

What was measured:
[1] = test system: HEK293; experiment: Cytotoxicity against human HEK293 cells assessed as inhibition of cell viability incubated for 30 mins in presence of CRBN-tracer by nanoBRET assay; assay type: functional, cell-based
[2] = target: Protein cereblon/Bromodomain-containing protein 4 (Homo sapiens, UniProt O60885+Q96SW2); experiment: PROTAC activity at […]/BRD4 in human HEK293T cells assessed as degradation of BRD4 incubated for 24 hrs by HiBiT assay; assay type: cell-based
[3] = target: Bromodomain-containing protein 4 (Homo sapiens) (UniProt O60885); experiment: Relative binding affinity to BRD4 (unknown origin)
[4] = test system: HEK293; experiment: Cytotoxicity against permeabilized HEK293 cells assessed as inhibition of cell viability incubated for 30 mins in presence of CRBN-tracer by nanoBRET assay; assay type: functional, cell-based, Homo sapiens
Summary of the method: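 Transfected HEK293 cells (NanoLuc-CRBN plus DDB1), thawed from frozen into phenol-red-free Opti-MEM (500,000 cells/mL). Wells held CRBN-tracer (7.5 nL) and 11-pt 3-fold titrations (50 uM top assay concentration); 18 uL cells added, then 2 uL 0.5 mg/mL digitonin, 30 min at room temperature. NanoBRET substrate 1:166, no extracellular inhibitor; BRET luminescence at 450-480 nm and 610-LP.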

[5] = test system: HEK293; experiment: Cytotoxicity against human HEK293 cells assessed as inhibition of cell viability at […] incubated for 30 mins by cell titer-glo assay relative to control; assay type: functional
[6] = test system: HEK293; experiment: Cytotoxicity against human HEK293 cells assessed as inhibition of cell viability incubated for 24 hrs by cell titer-glo assay; conditions: HEK293, 24 h
[7] = test system: HEK293; experiment: Cytotoxicity against human HEK293 cells assessed as inhibition of cell viability at 12 uM incubated for 30 mins by cell titer-glo assay relative to control; assay type: functional; conditions: HEK293, 0.5 h
[8] = test system: HEK293; experiment: Cytotoxicity against human HEK293 cells assessed as inhibition of cell viability at 10 uM incubated for 30 mins by cell titer-glo assay relative to control; assay type: functional; conditions: HEK293, 0.5 h
[9] = Homo sapiens, HEK293, 0.5 h, read-out: Emax

Chain of Protein cereblon/Bromodomain-containing protein 4 (Q96SW2 whole entry, looked up, other chains not shown): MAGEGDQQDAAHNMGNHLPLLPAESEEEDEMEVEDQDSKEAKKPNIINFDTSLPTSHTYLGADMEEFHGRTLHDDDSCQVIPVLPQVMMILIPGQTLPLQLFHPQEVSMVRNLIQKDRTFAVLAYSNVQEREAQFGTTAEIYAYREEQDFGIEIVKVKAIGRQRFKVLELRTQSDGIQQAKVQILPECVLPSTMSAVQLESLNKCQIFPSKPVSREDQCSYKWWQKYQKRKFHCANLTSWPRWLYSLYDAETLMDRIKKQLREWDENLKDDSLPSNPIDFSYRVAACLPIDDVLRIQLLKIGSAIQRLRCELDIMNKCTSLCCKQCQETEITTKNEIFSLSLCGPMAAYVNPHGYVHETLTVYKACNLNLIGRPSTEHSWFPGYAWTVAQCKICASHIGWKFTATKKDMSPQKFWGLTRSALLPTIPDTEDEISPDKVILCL

SMILES	IC50 ([1]; Homo sapiens, HEK293, 0.5 h) [nM]	DC50 [2] [nM]	relative binding affinity (RBA) [3]	IC50 ([4]; Homo sapiens, HEK293, 0.5 h) [nM]	Emax [5, 9] [%]	EC50 [6] [nM]	further results
Cc1sc2c(c1C)C(c1ccc(Cl)cc1)=N[C@@H](CC(=O)N1CCN(c3ncc(OC4CCN(C(=O)COc5cccc6c5C(=O)N(C5CCC(=O)NC5=O)C6=O)CC4)cn3)CC1)c1nnc(C)n1-2 (stereo not given in full)	70	6	2.3	–	–	–	–
Cc1ccc(C(=O)N(C)CCN2CCN(C(=O)C[C@@H]3N=C(c4ccc(Cl)cc4)c4c(sc(C)c4C)-n4c(C)nnc43)CC2)cc1N1CCC(=O)NC1=O	4500	88	0.9	–	–	–	–
Cc1sc2c(c1C)C(c1ccc(Cl)cc1)=N[C@@H](CC(=O)N[C@H]1C[C@H](N(C)C(=O)COc3cccc4c3C(=O)N(C3CCC(=O)NC3=O)C4=O)C1)c1nnc(C)n1-2 (stereo not given in full)	89	110	25	–	–	–	–
Cc1ccc(C(=O)N(C)[C@H]2C[C@H](NC(=O)C[C@@H]3N=C(c4ccc(Cl)cc4)c4c(sc(C)c4C)-n4c(C)nnc43)C2)cc1N1CCC(=O)NC1=O	2100	> 20000	6.4	–	–	–	–
O=C(O)COc1cccc2c1C(=O)N(C1CCC(=O)NC1=O)C2=O (stereo not given)	> 50000	> 50000	–	830	7.58	> 50000	–
Cc1ccc(C(=O)O)cc1N1CCC(=O)NC1=O	> 50000	> 21700	–	1940	7.84	> 50000	–
O=C1CCC(=O)N1O	> 50000	> 50000	–	> 50000	10.8	> 50000	–
Cc1sc2c(c1C)C(c1ccc(Cl)cc1)=N[C@@H](CC(=O)NCCCCNC(=O)COc1cccc3c1C(=O)N(C1CCC(=O)NC1=O)C3=O)c1nnc(C)n1-2 (stereo in doubt; form 2)	–	–	–	–	–	–	IC50 ([1]; hek293): 930 nM; IC50 ([4]; hek293): 56 nM; Emax at 12 µM [7]: 21.7%
Cc1sc2c(c1C)C(c1ccc(Cl)cc1)=N[C@@H](CC(=O)NCCCCNC(=O)COc1cccc3c1C(=O)N(C1CCC(=O)NC1=O)C3=O)c1nnc(C)n1-2 (stereo in doubt; form 1)	–	–	–	90	–	–	IC50 ([1]; hek293): 2200 nM; Emax at 10 µM [8]: 25.2%
Cc1sc2c(c1C)C(c1ccc(Cl)cc1)=N[C@@H](CC(=O)O)c1nnc(C)n1-2	> 50000	> 50000	–	> 50000	–	> 50000	Emax ([5]; 0.5 h): 14.23%
Cc1sc2c(c1C)C(c1ccc(Cl)cc1)=N[C@@H](CC(=O)N(C)CCOCCNC(=O)COc1cccc3c1C(=O)N(C1CCC(=O)NC1=O)C3=O)c1nnc(C)n1-2 (stereo not given in full)	1600	7100	9.6	–	–	–	–
O=C1CCC(N2C(=O)c3cccc(OCC(=O)ON4C(=O)CCC4=O)c3C2=O)C(=O)N1 (stereo not given)	7420	> 50000	–	1050	11.9	> 50000	–
Cc1sc2c(c1C)C(c1ccc(Cl)cc1)=N[C@@H](CC(=O)ON1C(=O)CCC1=O)c1nnc(C)n1-2	> 50000	> 50000	–	> 50000	5.26	> 50000	–
Cc1ccc(C(=O)N2CCC(Oc3cnc(N4CCN(C(=O)C[C@@H]5N=C(c6ccc(Cl)cc6)c6c(sc(C)c6C)-n6c(C)nnc65)CC4)nc3)CC2)cc1N1CCC(=O)NC1=O	100	20	0.9	–	–	–	–
Cc1ccc(C(=O)ON2C(=O)CCC2=O)cc1N1CCC(=O)NC1=O	22200	> 50000	–	6040	9.24	> 50000	–
Cc1ccc(C(=O)NCCOCCN(C)C(=O)C[C@@H]2N=C(c3ccc(Cl)cc3)c3c(sc(C)c3C)-n3c(C)nnc32)cc1N1CCC(=O)NC1=O	3200	23	5	–	–	–	–
Cc1sc2c(c1C)C(c1ccc(Cl)cc1)=N[C@@H](CC(=O)N1CCN(CCN(C)C(=O)COc3cccc4c3C(=O)N(C3CCC(=O)NC3=O)C4=O)CC1)c1nnc(C)n1-2 (stereo not given in full)	71	241	25	–	–	–	–
